RGS4 block: RGS4 inhibitors, primary screen, cell-based, HEK293 M3R inducible RGS4, calcium flux; Regulator of G-protein signaling 4 (Homo sapiens), P49798; Fluo-4 calcium flux; hits give high values; triggered by carbachol at its EC20; B-score at 10 µM; 310,000 tested, 0.45% active; AID 463165, 2010;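 active means B-score, a plate-corrected calcium signal, over three deviations above library mean, with baseline fluorescence within five deviations of library mean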;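 further: RGS4 expression induced by doxycycline in cells with stable M3 receptor; B-score is computed from the integrated fluorescence ratio over baseline after carbachol; higher B-score means a larger calcium signal and so more RGS4 inhibition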
Target sequence (P49798 whole entry, looked up): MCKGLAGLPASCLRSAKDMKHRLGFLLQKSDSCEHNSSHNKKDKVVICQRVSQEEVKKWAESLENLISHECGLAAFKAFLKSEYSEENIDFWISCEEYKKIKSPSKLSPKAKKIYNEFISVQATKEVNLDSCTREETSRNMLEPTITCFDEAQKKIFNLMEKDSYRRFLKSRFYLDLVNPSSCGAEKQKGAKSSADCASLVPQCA
MrgX1 ag: agonists of human MrgX1 receptor, primary screen, HEK293 cells, Fluo-4 calcium flux | B-score at 10 µM | 310,000 tested, 0.44% active | AID 588627, 2011 | Mas-related G-protein coupled receptor member X1 (Homo sapiens), Q96LB2 | Fluo-4 calcium fluorescence, agonist mode; hits give high values;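 active means calcium response B-score plate-corrected fluorescence ratio at least 3 library SD, with starting fluorescence B-score inside 5 SD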
Target sequence (Q96LB2 whole entry, looked up): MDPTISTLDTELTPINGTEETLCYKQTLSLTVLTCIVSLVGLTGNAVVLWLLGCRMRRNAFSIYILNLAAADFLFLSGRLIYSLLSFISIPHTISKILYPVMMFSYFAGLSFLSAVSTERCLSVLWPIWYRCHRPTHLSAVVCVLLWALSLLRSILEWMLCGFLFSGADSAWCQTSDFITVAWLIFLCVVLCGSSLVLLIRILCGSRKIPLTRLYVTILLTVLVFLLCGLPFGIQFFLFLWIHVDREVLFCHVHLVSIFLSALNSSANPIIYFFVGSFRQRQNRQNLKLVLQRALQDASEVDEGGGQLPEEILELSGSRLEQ
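Material: MrgX1-expressing HEK293 cells / Dosing: compound as first of three additions / Incubation: overnight seeding, then 1 h dark dye loading / Signal: Fluo-4 NW calcium fluorescence / Evaluation: B-scored fluorescence response ratio / Benchmarks: positive and negative control wells on each plate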
MrgX1 antagonist: antagonists of human MrgX1 receptor, primary screen, HEK293 cells, Fluo-4 calcium flux. BAM8-22 antagonism; hits give low values. 310,000 tested, 1.3% active. Mas-related G-protein coupled receptor member X1 (Homo sapiens), Q96LB2. AID 588676, 2011. B-score at 10 µM;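 active means calcium-response B-score plate-corrected more than 3 library SD below zero, starting fluorescence within 5 deviations, no agonist response on first addition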;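 further: peak minus trough fluorescence over baseline after final BAM8-22 challenge near maximal dose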
RGS4 act: RGS4 potentiators or activators, primary screen, cell-based, HEK293 M3R inducible RGS4, calcium flux. carbachol calcium flux Fluo4; hits give low values. B-score at 10 µM. 310,000 tested, 0.92% active;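 active means B-score of the integrated calcium signal more than 4 SD below the library mean, with starting fluorescence not abnormally high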;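 further: negative B-score means reduced calcium response which marks RGS4 activation or potentiation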
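test system = HEK293 cells with stable M3R and inducible RGS4 | schedule = recording 10 s baseline at 1 Hz, 100 s post-agonist | technique = Fluo4-AM (2 µM) calcium-flux fluorescence, kinetic read | measure = Agonist-evoked peak-minus-minimum fluorescence over baseline, integrated ratio, B score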
MrgX1 allo act: positive allosteric modulators of MrgX1, primary screen, HEK293 cells, Fluo-4 calcium flux; AID 588675, 2011; Mas-related G-protein coupled receptor member X1 (Homo sapiens), Q96LB2; B-score at 10 µM; 310,000 tested, 0.63% active; FDSS; hits give high values;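 active means plate-corrected calcium response at least 3 library SD above typical, normal starting fluorescence, not activating the receptor alone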;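 further: compound read alongside a low EC10 to EC30 dose of BAM8-22 agonist; peak minus trough fluorescence over baseline measured at the second addition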
MrgX1 ant reconf: MrgX1 receptor antagonists, duplicate retest, confirmation, HEK293 cells, Fluo-4 calcium flux. shares compounds with MrgX1 antagonist. BAM8-22 calcium flux; hits give low values. remaining BAM8-22 calcium response % of control (hits give low values), % at 10 µM. 2,300 tested, 19% active. AID 602420, 2012;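 active means remaining agonist calcium response no higher than 100% minus 3 SD of agonist-only control wells, with starting fluorescence near control levels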;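 further: agonist BAM8-22 given at a near maximal EC90 to ECmax level; peak minus minimum fluorescence divided by baseline after agonist addition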
HEK293 Ca flux: nonspecific calcium signal in parental HEK293, confirmation, counter-screen for MrgX1 antagonist project, parental HEK293 cells, Fluo-4 calcium flux; shares compounds with MrgX1 antagonist; 4,000 tested, 2% active; Fluo-4 calcium fluorescence, FDSS; fluorescence ratio F(max-min)/F0 at 10 µM; AID 624111, 2012;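 active means duplicate-averaged calcium fluorescence ratio at least three times the standard deviation of buffer wells, a nonspecific response in parental cells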
HEK293 Ca counter: calcium response in parental HEK293 cells, primary screen, counter-screen for MrgX1 allosteric activator project, cell-based, Fluo-4 calcium flux, duplicate; shares compounds with MrgX1 antagonist; 4,000 tested, 0.4% active; fluorescence ratio F(max-min)/F0 at 10 µM; Fluo-4 fluorescence ratio; hits give high values; AID 624114, 2012;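 active means calcium fluorescence ratio, averaged over duplicates, at least 3 SD of the buffer-well ratio, meaning a nonspecific response in receptor-free cells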;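 further: untransfected parental HEK293 lacking MrgX1 used as counterscreen for MrgX1 allosteric activators; fluorescence change taken during the second addition on a kinetic imager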
HEK293 Ca cntr2: calcium response in parental HEK293 cells, primary screen, counter-screen for MrgX1 agonist project, cell-based, Fluo-4 calcium flux, duplicate, agonist mode; fluorescence ratio F(max-min)/F0 at 10 µM; Fluo-4 calcium fluorescence (FDSS); hits give high values; shares compounds with MrgX1 antagonist; 4,000 tested, 8.7% active;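 active means calcium fluorescence ratio at least three times the spread of buffer wells, meaning a non-specific response in parental cells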
* hit, by the source's call. This is a sample that favours compounds with a hit; in the whole collection about 3.5% have one here.

`COc1cc2nc(N(CCCN(C)C)C(=O)c3ccc(S(=O)(=O)N(C)C4CCCCC4)cc3)sc2cc1OC` gave RGS4 block inactive, MrgX1 ag inactive, MrgX1 antagonist inactive, RGS4 act inactive and MrgX1 allo act inactive.
For Cc1ccc(-n2ncc3c(N4CCC(C(N)=O)CC4)ncnc32)c(C)c1 the results were RGS4 block inactive, MrgX1 ag inactive, MrgX1 antagonist -10*, RGS4 act inactive, MrgX1 allo act inactive, MrgX1 ant reconf inactive, HEK293 Ca flux inactive, HEK293 Ca counter inactive and HEK293 Ca cntr2 inactive.
Screening CCCN1CCN(C(=O)Cn2nc(CC)n3c(cc4sccc43)c2=O)CC1 returned RGS4 block inactive, MrgX1 ag inactive, MrgX1 antagonist inactive, RGS4 act inactive and MrgX1 allo act inactive.
`CCOC(=O)CC1C(=O)NCCN1S(=O)(=O)c1ccc(Cl)cc1Cl` (centres undefined) gave RGS4 block inactive, MrgX1 ag inactive, MrgX1 antagonist -6.9*, RGS4 act inactive, MrgX1 allo act inactive, MrgX1 ant reconf inactive, HEK293 Ca flux inactive, HEK293 Ca counter inactive and HEK293 Ca cntr2 inactive.
Screening O=C(Nc1ccccc1)c1ccc2nc(-c3ccco3)c(-c3ccco3)nc2c1 returned RGS4 block inactive, MrgX1 ag inactive, MrgX1 antagonist -4.6*, RGS4 act inactive, MrgX1 allo act inactive, MrgX1 ant reconf 79%*, HEK293 Ca flux inactive, HEK293 Ca counter inactive and HEK293 Ca cntr2 inactive.
Screening O=P(c1ccccc1)(c1ccccc1)C(O)c1ccc(Br)cc1 (centres undefined) returned RGS4 block inactive, MrgX1 ag inactive, MrgX1 antagonist inactive, RGS4 act inactive and MrgX1 allo act inactive.
For Cc1ccc(S(=O)(=O)c2nc(S(=O)(=O)c3ccccc3)sc2N2CCN(C)CC2)cc1 the results were RGS4 block inactive, MrgX1 ag inactive, MrgX1 antagonist inactive, RGS4 act inactive and MrgX1 allo act inactive.
CCN(C(=O)c1ccc(S(=O)(=O)N2CCC(C)CC2)cc1)C1CCS(=O)(=O)C1 (centres undefined) was read as RGS4 block inactive, MrgX1 ag inactive, MrgX1 antagonist -4.6*, RGS4 act inactive, MrgX1 allo act inactive, MrgX1 ant reconf inactive, HEK293 Ca flux inactive, HEK293 Ca counter inactive and HEK293 Ca cntr2 inactive.
Cc1[nH]c(=O)[nH]c(=O)c1S(=O)(=O)Nc1ccc(F)cc1Cl was read as RGS4 block inactive, MrgX1 ag inactive, MrgX1 antagonist inactive, RGS4 act inactive and MrgX1 allo act inactive.
Screening CCCNC(=O)c1ccc2nc(-c3ccccc3)c(-c3ccccc3)nc2c1 returned RGS4 block inactive, MrgX1 ag inactive, MrgX1 antagonist -5.3*, RGS4 act inactive, MrgX1 allo act inactive, MrgX1 ant reconf inactive, HEK293 Ca flux inactive, HEK293 Ca counter inactive and HEK293 Ca cntr2 inactive.
`CN(CC(=O)Nc1ccccc1C(F)(F)F)C(=O)CSCc1ccccc1` gave RGS4 block inactive, MrgX1 ag inactive, MrgX1 antagonist inactive, RGS4 act inactive and MrgX1 allo act inactive.
COc1ccc(-c2csc3ncnc(N4CCN(S(=O)(=O)c5ccc(Cl)s5)CC4)c23)cc1 was read as RGS4 block inactive, MrgX1 ag inactive, MrgX1 antagonist inactive, RGS4 act inactive and MrgX1 allo act inactive.
COc1ccc(CC(=O)N/N=C(/C)CC(=O)N(C)c2ccccc2)cc1 was read as RGS4 block inactive, MrgX1 ag inactive, MrgX1 antagonist inactive, RGS4 act inactive and MrgX1 allo act inactive.
For O=[N+]([O-])c1cc(-c2nnc(Nc3ccccc3)c3ccccc23)ccc1N1CCOCC1 the results were RGS4 block inactive, MrgX1 ag inactive, MrgX1 antagonist inactive, RGS4 act inactive and MrgX1 allo act inactive.
Cc1cccc(NC(=S)NC23CN4CN(CN(C4)C2)C3)c1C was read as RGS4 block inactive, MrgX1 ag inactive, MrgX1 antagonist inactive, RGS4 act inactive and MrgX1 allo act inactive.
Screening CC1(C)CC(=O)C2=C(C1)N(c1ccc(F)cc1)C(=O)CC2c1ccsc1 (centres undefined) returned RGS4 block inactive, MrgX1 ag inactive, MrgX1 antagonist -5.1*, RGS4 act inactive, MrgX1 allo act inactive, MrgX1 ant reconf inactive, HEK293 Ca flux inactive, HEK293 Ca counter inactive and HEK293 Ca cntr2 inactive.
For NC(=S)Nc1ccc(Cl)cc1Cl the results were RGS4 block inactive, MrgX1 ag inactive, MrgX1 antagonist -6.5*, RGS4 act inactive, MrgX1 allo act inactive, MrgX1 ant reconf inactive, HEK293 Ca flux inactive, HEK293 Ca counter inactive and HEK293 Ca cntr2 inactive.
O=C(O)CCNc1ccc(NCCC(=O)O)c2c1C(=O)c1ccccc1C2=O was read as RGS4 block inactive, MrgX1 ag inactive, MrgX1 antagonist -4.7*, RGS4 act inactive, MrgX1 allo act inactive, MrgX1 ant reconf inactive, HEK293 Ca flux inactive, HEK293 Ca counter inactive and HEK293 Ca cntr2 inactive.
Screening CCN1/C(=C/c2ccc3ccccc3[n+]2CC)C=Cc2ccccc21 returned RGS4 block inactive, MrgX1 ag inactive, MrgX1 antagonist -13*, RGS4 act -9.2*, MrgX1 allo act inactive and MrgX1 ant reconf inactive.
`COc1cc2nc(CN3CCOCC3)n(CC(=O)NCC(F)(F)F)c(=O)c2cc1OC` gave RGS4 block inactive, MrgX1 ag inactive, MrgX1 antagonist inactive, RGS4 act inactive and MrgX1 allo act inactive.

Screening data (PubChem)
